Experimental data reported in ChEMBL document CHEMBL1122607, “Heterocyclic analogues of chlorcyclizine with potent hypolipidemic activity” (J Med Chem, 1984).

Assays:
Rattus norvegicus [1] = assay: Minimum effective dose (MED) is the dose (mg/kg)that cause significant reduction in serum cholesterol of 30% compared to concurrent controls.; assay type: functional; parameters: unit: mg/kg
Procedure, shortened: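 MED was calculated from the log dose/response curve as the dose giving a statistically significant 30% fall in serum cholesterol versus concurrent controls. Measured in the 3-day oral cholesterol-fed rat screen, or in a 2-week test: groups of eight young male Wistar rats on cholesterol/cholic acid-supplemented or normal diet, dosed orally by gavage daily for 14 days, vehicle 0.5% tragacanth mucilage.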

Rattus norvegicus [2] = assay: Hypolipidemic activity was measured as reduction in rat serum cholesterol after oral administration in male Wistar rats at 100 mg/(kg day); assay type: functional
Procedure, shortened: (§1)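 Cholesterol-fed rats given the test compound orally by gavage on the last 3 days, with controls receiving vehicle (0.5% tragacanth mucilage). After overnight starvation, rats were killed under CO2 3 h after the last dose and bled by cardiac puncture. Serum cholesterol and triglyceride were measured by autoanalyzer and expressed as percentage reduction from control levels, with Student's t test.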

Rattus norvegicus [3] = assay: Hypolipidemic activity was measured as reduction in rat serum cholesterol after oral administration in male Wistar rats at 3 mg / (kg day); assay type: functional; procedure, shortened: as §1
Rattus norvegicus [4] = assay: Hypolipidemic activity was measured as reduction in rat serum cholesterol after oral administration in male Wistar rats at 30 mg / (kg day); assay type: functional; procedure, shortened: as §1
Rattus norvegicus [5] = assay: Hypolipidemic activity was measured as reduction in rat serum triglyceride after oral administration in male Wistar rats at 1 mg / (kg day); assay type: functional; procedure, shortened: as §1
Rattus norvegicus [6] = assay: Hypolipidemic activity was measured as reduction in rat serum triglyceride after oral administration in male Wistar rats at 10 mg / (kg day); assay type: functional; procedure, shortened: as §1
Rattus norvegicus [7] = assay: Hypolipidemic activity was measured as reduction in rat serum triglyceride after oral administration in male Wistar rats at 3 mg / (kg day); assay type: functional; procedure, shortened: as §1
Rattus norvegicus [8] = assay: Hypolipidemic activity was measured as reduction in rat serum triglyceride after oral administration in male Wistar rats at 30 mg / (kg day); assay type: functional; procedure, shortened: as §1
Rattus norvegicus [9] = assay: Hypolipidemic activity was measured as reduction in rat serum cholesterol after oral administration in male Wistar rats at 1 mg / (kg day); assay type: functional; procedure, shortened: as §1
Rattus norvegicus [10] = assay: Hypolipidemic activity was measured as reduction in rat serum cholesterol after oral administration in male Wistar rats at 10 mg / (kg day); assay type: functional; procedure, shortened: as §1
[11] = (§2) The therapeutic safety margin (TSM) is the ratio of the minimum lethal dose (mg/kg)to the MED; assay type: ADME, organism-based; conditions: in vivo
Procedure, shortened: (§3)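 Young male Wistar rats, eight per group, on cholesterol/cholic acid-supplemented or normal diet; graded oral gavage doses daily for 14 days; vehicle controls (0.5% tragacanth mucilage). Mortalities recorded to give the minimum lethal daily dose. After overnight fasting, serum cholesterol assayed by autoanalyzer. MED is the dose giving a significant (t test) 30% cholesterol fall, from the log dose/response curve. TSM = minimum lethal dose/MED.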

Rattus norvegicus [12] = assay: Hypolipidemic activity was measured as reduction in rat serum triglyceride after oral administration in male Wistar rats at 100 mg / (kg day); assay type: functional; procedure, shortened: as §1
Rattus norvegicus [13] = assay: Hypolipidemic activity was measured as reduction in rat serum cholesterol after oral administration in male Wistar rats at 100 mg / (kg day); assay type: functional; procedure, shortened: as §1
Rattus norvegicus [14] = assay: Hypolipidemic activity was measured as reduction in rat serum cholesterol after oral administration in male Wistar rats at 200 mg/(kg day); assay type: functional; procedure, shortened: as §1
Rattus norvegicus [15] = assay: Hypolipidemic activity was measured as reduction in rat serum cholesterol after oral administration in male Wistar rats at 3 mg / (kg day);; assay type: functional; procedure, shortened: as §1
Rattus norvegicus [16] = assay: Hypolipidemic activity was measured as reduction in rat serum triglyceride after oral administration in male Wistar rats at 3 mg / (kg day);; assay type: functional; procedure, shortened: as §1
Rattus norvegicus [17] = assay: Hypolipidemic activity was measured as reduction in rat serum triglyceride after oral administration in male Wistar rats at 1; assay type: functional; procedure, shortened: as §1
Rattus norvegicus [18] = assay: Hypolipidemic activity was measured as reduction in rat serum triglyceride after oral administration in male Wistar rats at 200 mg / (kg day); assay type: functional; procedure, shortened: as §1
Rattus norvegicus [19] = assay: Hypolipidemic activity was measured as reduction in rat serum triglyceride after oral administration in male Wistar rats at 50 mg / (kg day); assay type: functional; procedure, shortened: as §1
Rattus norvegicus [20] = assay: Hypolipidemic activity was measured as reduction in rat serum cholesterol after oral administration in male Wistar rats at 20 mg / (kg day); assay type: functional; procedure, shortened: as §1
Rattus norvegicus [21] = assay: Hypolipidemic activity was measured as reduction in rat serum cholesterol after oral administration in male Wistar rats at 50 mg / (kg day); assay type: functional; procedure, shortened: as §1
Rattus norvegicus [22] = assay: Hypolipidemic activity was measured as reduction in rat serum triglyceride after oral administration in male Wistar rats at 20 mg / (kg day); assay type: functional; procedure, shortened: as §1
Rattus norvegicus [23] = assay: xHypolipidemic activity was measured as reduction in rat serum cholesterol after oral administration in male Wistar rats at 10 mg / (kg day); assay type: functional; procedure, shortened: as §1
[24] = as §2; assay type: functional; procedure, shortened: as §3
Rattus norvegicus [25] = assay: Hypolipidemic activity was measured as reduction in rat serum cholesterol after oral administration in male Wistar rats at 200 mg / (kg day); assay type: functional; procedure, shortened: as §1

SMILES	MED (Rattus norvegicus [1])	Reduction (Rattus norvegicus [2])	Reduction (Rattus norvegicus [3])	Reduction (Rattus norvegicus [4])	Reduction (Rattus norvegicus [5])	Reduction (Rattus norvegicus [6])	Reduction (Rattus norvegicus [7])	Reduction (Rattus norvegicus [8])	Reduction (Rattus norvegicus [9])	Reduction (Rattus norvegicus [10])	therapeutic safety margin (minimum lethal dose / MED) [11]	Reduction (Rattus norvegicus [12])	further results
Cc1noc(C)c1C(=C1CCN(C)CC1)c1ccc(C(C)C)cc1	1	82%	58%	89%	13%	78%	43%	93%	31%	83%	50	90%	–
CC(C)c1ccc(C(c2ccns2)N2CCNCC2)cc1 (stereo unspecified)	1	84%	57%	74%	24%	65%	18%	87%	37%	62%	4	90%	–
Cc1cc(C(c2ccccc2)N2CCN(C)CC2)sn1 (stereo unspecified)	–	–	–	–	–	–	–	–	–	–	–	–	Reduction (Rattus norvegicus [13]): 21%; Reduction (Rattus norvegicus [14]): 36%
Cc1cnsc1C(c1ccc(C(C)C)cc1)N1CCNCC1 (stereo unspecified)	2	86%	44%	87%	15%	48%	2%	76%	16%	70%	10	81%	–
Cc1noc(C)c1C(=C1CCNCC1)c1ccc(C(C)C)cc1	–	89%	44%	83%	41%	46%	6%	83%	6%	65%	–	89%	–
Cc1noc(C)c1C(c1ccc(C(C)C)cc1)N1CCNCC1 (stereo unspecified)	1	86%	–	85%	22%	82%	–	94%	19%	76%	50	96%	Reduction (Rattus norvegicus [15]): 72%; Reduction (Rattus norvegicus [16]): 45%
Cc1noc(C)c1C(c1ccc(C(C)C)cc1)N1CCN(CCO)CC1 (stereo unspecified)	2	84%	50%	77%	–	56%	29%	16%	5%	76%	100	84%	Reduction (Rattus norvegicus [17]): 7%
Cc1cc(C(=C2CCN(C)CC2)c2ccc(C(C)C)cc2)sn1	6	83%	26%	87%	3%	34%	37%	76%	19%	62%	5	96%	–
Cc1cc(C(c2ccc(Cl)cc2)N2CCN(C)CC2)sn1 (stereo unspecified)	–	–	–	–	–	–	–	–	–	–	–	2%	Reduction (Rattus norvegicus [13]): 15%; Reduction (Rattus norvegicus [18]): 19%; Reduction (Rattus norvegicus [14]): 67%
COc1ccccc1C(c1ccns1)N1CCN(C)CC1 (stereo unspecified)	80	38%	–	–	–	–	–	–	–	–	–	13%	Reduction (Rattus norvegicus [19]): 32%; Reduction (Rattus norvegicus [20]): 3%; Reduction (Rattus norvegicus [21]): 31%; Reduction (Rattus norvegicus [22]): 22%
CCC(C)c1ccc(C(c2cc(C)ns2)N2CCN(C)CC2)cc1 (stereo unspecified)	14	72%	–	67%	–	15%	–	55%	–	–	20	87%	Reduction (Rattus norvegicus [23]): 19%
CN1CCN(C(c2ccccc2)c2ccccc2)CC1 [CYCLIZINE]	30	–	–	–	–	–	–	–	–	–	–	–	Ratio [24]: 10
Cc1cnsc1C(c1ccc(C(C)C)cc1)N1CCN(CCO)CC1 (stereo unspecified)	3	87%	30%	82%	3%	48%	8%	69%	10%	69%	30	97%	–
Cc1cc(C(c2ccccc2Cl)N2CCN(C)CC2)sn1 (stereo unspecified)	30	61%	–	–	–	–	–	–	–	–	15	44%	Reduction (Rattus norvegicus [19]): 50%; Reduction (Rattus norvegicus [20]): 16%; Reduction (Rattus norvegicus [21]): 63%; Reduction (Rattus norvegicus [22]): 8%
Cc1cc(C(c2ccccc2C)N2CCN(C)CC2)sn1 (stereo unspecified)	22	–	–	–	–	–	–	–	–	–	10	–	Reduction (Rattus norvegicus [19]): 26%; Reduction (Rattus norvegicus [20]): 27%; Reduction (Rattus norvegicus [25]): 65%; Reduction (Rattus norvegicus [21]): 56%; Reduction (Rattus norvegicus [18]): 84%; Reduction (Rattus norvegicus [22]): 14%
CN1CCN(C(c2ccns2)c2ccccc2Cl)CC1 (stereo unspecified)	10	67%	–	–	–	12%	–	–	–	31%	5	52%	Reduction (Rattus norvegicus [20]): 43%; Reduction (Rattus norvegicus [22]): 15%
